Test results published in article PMC5599994 (Clinical Pharmacology in Drug Development, 2017).
Several values for one entry are separate records, joined by “and”; a condition that tells them apart may be missing. Equal entries are not always repeated.

Experiments:
CYP2B6 mRNA = assay: CYP mRNA induction in HepaRG cell cultures; assay type: in vitro ADME, human; settings: 24 hours; for maximal increase in CYP2B6 mRNA levels relative to vehicle control: positive controls
[1] = assay type: in vivo, human; settings: plasma; midazolam 7.5 mg oral single dose alone, day 1
CYP3A4 = assay: Clinical drug-drug interaction: ratio; assay type: in vivo, human; settings: (midazolam + tenapanor)/midazolam; tenapanor 15 mg twice daily; healthy volunteers
CYP1A2 mRNA = assay: CYP mRNA induction in HepaRG cell cultures; assay type: in vitro ADME, human; settings: 24 hours
HepaRG cells = assay: Cytotoxicity in the HepaRG induction experiments; assay type: cell-based, human
CYP2C9 = CYP2C9 (Homo sapiens, UniProt P11712); assay: Reversible CYP inhibition in human liver microsomes, diclofenac marker; assay type: in vitro ADME
Outline: (§1)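 A cocktail at or below KM was incubated 5 min at 37°C with NADPH in 150-donor pooled human liver microsomes: phenacetin 30 μM (CYP1A2), diclofenac 10 μM (CYP2C9), (S)-mephenytoin 35 μM (CYP2C19), bufuralol 5 μM (CYP2D6), midazolam 3 μM (CYP3A4/5). Test compound was run at 0.1–30 μM (six levels), in triplicate. TCA quench, then LC-MS/MS (MRM) of metabolites. IC50 was fitted from % of DMSO-control activity versus log concentration; inhibition only at top concentration was reported as >30 μM.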

CYP2B6 = target: T1, CYP2B6 (Homo sapiens, UniProt P20813); assay: Reversible CYP inhibition in human liver microsomes, bupropion marker; assay type: in vitro ADME
T1 sequence (P20813 1-491): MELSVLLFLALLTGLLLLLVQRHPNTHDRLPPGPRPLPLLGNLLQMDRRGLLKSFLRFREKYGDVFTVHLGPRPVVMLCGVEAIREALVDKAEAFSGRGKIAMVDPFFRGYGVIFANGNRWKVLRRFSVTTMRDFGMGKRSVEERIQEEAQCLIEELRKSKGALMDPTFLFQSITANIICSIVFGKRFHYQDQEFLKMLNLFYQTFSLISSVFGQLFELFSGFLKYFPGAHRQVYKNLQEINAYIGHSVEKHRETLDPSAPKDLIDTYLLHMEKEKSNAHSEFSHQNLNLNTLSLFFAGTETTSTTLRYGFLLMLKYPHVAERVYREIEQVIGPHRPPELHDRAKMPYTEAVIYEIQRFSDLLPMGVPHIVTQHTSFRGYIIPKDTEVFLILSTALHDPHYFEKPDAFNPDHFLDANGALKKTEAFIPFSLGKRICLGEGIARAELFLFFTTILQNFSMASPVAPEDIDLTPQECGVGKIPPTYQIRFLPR
Outline: (§2)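 Pooled human liver microsomes (150 donors) with NADPH, 10 min at 37°C, using a substrate cocktail at or below KM: bupropion 80 μM (CYP2B6), amodiaquine 2 μM (CYP2C8), nifedipine 25 μM. Test compound was run at six levels, 0.1–30 μM, in triplicate. TCA quench, then metabolite by LC-MS/MS (MRM). IC50 came from a fit of % DMSO-control activity against log concentration; inhibition only at 30 μM was reported as >30 μM.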

CYP1A2 = target: T2, CYP1A2 (Homo sapiens, UniProt P05177); assay: Reversible CYP inhibition in human liver microsomes, phenacetin marker; assay type: in vitro ADME; settings: probe phenacetin 30 μM (paracetamol formation)
T2 sequence (P05177 1-516): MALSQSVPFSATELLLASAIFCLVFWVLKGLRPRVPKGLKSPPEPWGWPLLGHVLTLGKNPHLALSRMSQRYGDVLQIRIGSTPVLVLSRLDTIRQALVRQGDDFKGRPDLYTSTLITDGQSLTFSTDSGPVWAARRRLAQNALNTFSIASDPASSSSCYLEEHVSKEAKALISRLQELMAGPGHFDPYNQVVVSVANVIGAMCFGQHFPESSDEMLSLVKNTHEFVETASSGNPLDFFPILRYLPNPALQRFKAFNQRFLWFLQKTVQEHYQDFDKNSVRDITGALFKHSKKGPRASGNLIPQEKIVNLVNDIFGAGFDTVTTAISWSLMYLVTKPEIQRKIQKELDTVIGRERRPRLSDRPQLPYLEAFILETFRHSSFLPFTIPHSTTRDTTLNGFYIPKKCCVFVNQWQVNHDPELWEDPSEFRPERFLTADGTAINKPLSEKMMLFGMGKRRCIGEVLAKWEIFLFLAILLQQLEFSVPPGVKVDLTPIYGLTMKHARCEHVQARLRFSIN
Outline: as §1

CYP3A4 mRNA = settings: HepaRG, 24 hours
CYP2D6 = CYP2D6 (Homo sapiens, UniProt P10635); assay: Reversible CYP inhibition in human liver microsomes, bufuralol marker; assay type: in vitro ADME
Outline: as §1

[2] = patients with CKD stage 5D on dialysis; in 387 of 390 serum samples; cited from earlier work
CYP2C8 = target: T3, CYP2C8 (Homo sapiens, UniProt P10632); assay: Reversible CYP inhibition in human liver microsomes, amodiaquine marker; assay type: in vitro ADME
T3 sequence (P10632 1-490): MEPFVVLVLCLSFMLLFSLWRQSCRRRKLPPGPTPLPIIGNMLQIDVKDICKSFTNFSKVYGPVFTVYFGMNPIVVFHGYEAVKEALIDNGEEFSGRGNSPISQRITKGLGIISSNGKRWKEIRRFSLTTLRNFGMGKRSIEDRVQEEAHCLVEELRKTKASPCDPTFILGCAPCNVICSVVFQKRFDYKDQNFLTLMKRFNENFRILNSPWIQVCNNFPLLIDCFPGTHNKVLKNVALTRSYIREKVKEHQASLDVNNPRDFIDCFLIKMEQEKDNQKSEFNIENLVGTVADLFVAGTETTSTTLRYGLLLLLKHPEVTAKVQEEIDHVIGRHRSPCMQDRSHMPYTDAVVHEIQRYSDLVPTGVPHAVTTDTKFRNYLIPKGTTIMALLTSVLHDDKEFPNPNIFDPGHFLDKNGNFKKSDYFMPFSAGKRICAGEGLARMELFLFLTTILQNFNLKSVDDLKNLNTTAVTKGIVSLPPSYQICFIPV
Outline: as §2

CYP2C19 = CYP2C19 (Homo sapiens, UniProt P33261); assay: Reversible CYP inhibition in human liver microsomes; assay type: in vitro ADME
Outline: as §1

Safety and tolerability = assay type: in vivo, human
CYP3A4/5 = assay type: in vitro ADME; settings: human, human liver microsomes, probe midazolam 3 μM (1-OH-midazolam formation)
Outline: as §1

[3] = concentrations of up to 20 μM, all experiments
[4] = tenapanor 15 mg twice daily alone

Sequence of CYP2C19 (P33261 whole entry): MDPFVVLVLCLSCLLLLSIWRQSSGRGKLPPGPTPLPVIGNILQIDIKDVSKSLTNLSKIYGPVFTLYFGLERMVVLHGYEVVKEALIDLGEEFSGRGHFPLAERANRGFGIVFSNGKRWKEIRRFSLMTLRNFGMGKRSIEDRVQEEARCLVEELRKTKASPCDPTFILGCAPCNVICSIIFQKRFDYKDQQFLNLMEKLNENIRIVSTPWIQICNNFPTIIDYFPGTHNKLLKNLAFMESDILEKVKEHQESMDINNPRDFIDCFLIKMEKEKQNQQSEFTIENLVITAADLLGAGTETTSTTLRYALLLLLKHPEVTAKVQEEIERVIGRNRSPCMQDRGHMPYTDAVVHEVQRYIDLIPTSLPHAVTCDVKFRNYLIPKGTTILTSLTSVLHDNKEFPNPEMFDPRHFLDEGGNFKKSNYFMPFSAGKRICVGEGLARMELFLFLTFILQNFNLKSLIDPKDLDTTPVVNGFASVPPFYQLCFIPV
Sequence of CYP2C9 (P11712 whole entry): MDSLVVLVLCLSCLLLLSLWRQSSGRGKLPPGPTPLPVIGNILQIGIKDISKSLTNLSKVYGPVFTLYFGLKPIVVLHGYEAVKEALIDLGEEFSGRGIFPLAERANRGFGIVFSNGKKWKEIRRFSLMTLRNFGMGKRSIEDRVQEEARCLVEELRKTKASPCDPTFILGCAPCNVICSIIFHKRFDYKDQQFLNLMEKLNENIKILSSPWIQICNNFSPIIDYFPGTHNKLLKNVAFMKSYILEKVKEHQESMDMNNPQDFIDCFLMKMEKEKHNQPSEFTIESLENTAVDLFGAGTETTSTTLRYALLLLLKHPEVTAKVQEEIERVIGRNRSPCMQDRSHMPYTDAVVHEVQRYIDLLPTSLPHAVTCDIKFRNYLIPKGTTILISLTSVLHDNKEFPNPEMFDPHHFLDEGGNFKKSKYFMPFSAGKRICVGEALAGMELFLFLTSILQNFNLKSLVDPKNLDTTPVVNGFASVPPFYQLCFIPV
Sequence of CYP2D6 (P10635 whole entry): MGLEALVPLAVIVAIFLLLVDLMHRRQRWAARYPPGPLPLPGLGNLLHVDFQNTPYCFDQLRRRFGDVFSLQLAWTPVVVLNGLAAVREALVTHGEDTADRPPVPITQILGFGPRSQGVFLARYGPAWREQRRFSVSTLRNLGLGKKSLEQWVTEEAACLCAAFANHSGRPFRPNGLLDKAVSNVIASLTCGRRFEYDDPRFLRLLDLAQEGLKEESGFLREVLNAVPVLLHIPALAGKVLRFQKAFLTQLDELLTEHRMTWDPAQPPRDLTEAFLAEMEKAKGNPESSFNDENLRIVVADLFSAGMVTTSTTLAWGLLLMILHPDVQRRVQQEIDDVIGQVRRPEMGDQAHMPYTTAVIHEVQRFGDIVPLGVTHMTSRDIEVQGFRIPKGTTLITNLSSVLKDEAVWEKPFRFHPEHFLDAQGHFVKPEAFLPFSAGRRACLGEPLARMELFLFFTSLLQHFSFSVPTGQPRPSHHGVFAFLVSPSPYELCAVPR

Clc1ccc(-c2nc3sccn3c2C=NOCc2ccc(Cl)c(Cl)c2)cc1 [CITCO, 6‐[4‐chlorophenyl]imidazo[2,1‐b][1,3]thiazole‐5‐carbaldehyde O‐[3,4‐dichlorobenzyl]oxime]
maximal increase in CYP2B6 mRNA levels relative to vehicle control (CYP2B6 mRNA): 13.2 fold

OCc1ncc2n1-c1ccc(Cl)cc1C(c1ccccc1F)=NC2 [1‐OH‐midazolam]
AUC0-t, arithmetic mean (SD) [1]: 52.1 (29.7) ng·h/mL | AUC0-t, geometric mean (GCV%) [1]: 47.2 (43.1) ng·h/mL | AUC, arithmetic mean (SD) [1]: 54.1 (31.6) ng·h/mL | AUC, geometric mean (GCV%) [1]: 48.8 (43.6) ng·h/mL | Cmax, arithmetic mean (SD) [1]: 26.6 (12.0) ng/mL | Cmax, geometric mean (GCV%) [1]: 24.1 (47.8) ng/mL | t1/2, arithmetic mean (SD) [1]: 5.14 (2.22) h | t1/2, geometric mean (GCV%) [1]: 4.64 (50.0) h | tmax, median (range) [1]: 0.50 (0.25‐0.55) h | AUC0-t ratio (90%CI), geometric least-squares means (CYP3A4): 110 (104‐116) % | AUC ratio (90%CI), geometric least-squares means (CYP3A4): 110 (103‐116) % | Cmax ratio (90%CI), geometric least-squares means (CYP3A4): 103 (87.2‐122) %

COc1ccc2[nH]c([S+]([O-])Cc3ncc(C)c(OC)c3C)nc2c1 (centres unmarked) [omeprazole, reference compound]
maximal increase in CYP1A2 mRNA levels relative to vehicle control (CYP1A2 mRNA; positive control): 32.0 fold

CN1Cc2c(Cl)cc(Cl)cc2[C@H](c2cccc(S(=O)(=O)NCCOCCOCCNC(=O)NCCCCNC(=O)NCCOCCOCCNS(=O)(=O)c3cccc([C@@H]4CN(C)Cc5c(Cl)cc(Cl)cc54)c3)c2)C1 [Tenapanor]
cytotoxicity to HepaRG cells (HepaRG cells; 20 μM): not | cytotoxicity to HepaRG cells (HepaRG cells; 50 μM): cytotoxic | IC50 (CYP2C9): 14.2 ± 3.2 µM | IC50 (CYP2B6): 15.4 ± 7.5 µM | IC50 at 5 min (CYP1A2): > 30 µM | CYP3A4 mRNA induction as % of the positive control response (CYP3A4 mRNA; 1 of 4 experiments): 16.8% | induction of CYP3A4 mRNA expression (CYP3A4 mRNA; 1 of 4 experiments): up to 5.85 fold | influence on CYP3A4 mRNA levels (CYP3A4 mRNA; 3 of 4 experiments): not observed to influence | IC50 (CYP2D6): 3.26 ± 0.54 µM | induction of CYP1A2 mRNA expression (CYP1A2 mRNA; [3]): did not induce | serum tenapanor [2]: below the limit of quantification | IC50 (CYP2C8): 10.4 ± 3 µM | IC50 (CYP2C19): > 30 µM | Tenapanor IC50 (n = 3) (CYP2C19; human liver microsomes, S-mephenytoin 35 μM to 4-OH-mephenytoin): No IC50 could be determined | induction of CYP2B6 mRNA expression (CYP2B6 mRNA; [3]): did not induce | volunteers reporting at least 1 AE (Safety and tolerability; healthy volunteers): 9/27 | abdominal pain (Safety and tolerability; [4]): 1 n | abnormal gastrointestinal sounds (Safety and tolerability; [4]): 2 n | defecation urgency (Safety and tolerability; [4]): 1 n | dizziness (Safety and tolerability; [4]): 2 n | hypertrophy of tongue papillae (Safety and tolerability; [4]): 1 n | gastrointestinal disorders (Safety and tolerability; tenapanor 15 mg twice daily alone, of the 9 volunteers who reported AEs): 5 volunteers | IC50 at 5 min (CYP3A4/5): 0.402 ± 0.032 µM

CCC1(c2ccccc2)C(=O)NC(=O)NC1=O [phenobarbital]
maximal increase in CYP2B6 mRNA levels relative to vehicle control (CYP2B6 mRNA): 17.0 fold

Cc1ncc2n1-c1ccc(Cl)cc1C(c1ccccc1F)=NC2 [Midazolam, midazolam, reference compound]
tmax, median (range) [1]: 0.50 (0.25‐0.55) h | somnolence (Safety and tolerability; healthy volunteers): 27/28 | volunteers reporting at least 1 AE (Safety and tolerability; healthy volunteers): 27/28 | AUC0-t ratio (90%CI), geometric least-squares means (CYP3A4): 106 (100‐113) % | AUC ratio (90%CI), geometric least-squares means (CYP3A4): 107% and 107 (101‐113) % | Cmax ratio (90%CI), geometric least-squares means (CYP3A4): 104% and 104 (89.6‐122) %

Cc1ncc2n1-c1ccc(Cl)cc1C(c1ccccc1F)=NC2O (centres unmarked) [4‐OH‐midazolam]
AUC0-t, arithmetic mean (SD) [1]: 5.65 (1.50) ng·h/mL | AUC0-t, geometric mean (GCV%) [1]: 5.47 (26.9) ng·h/mL | AUC, arithmetic mean (SD) [1]: 6.14 (1.56) ng·h/mL | AUC, geometric mean (GCV%) [1]: 5.96 (25.3) ng·h/mL | Cmax, arithmetic mean (SD) [1]: 2.11 (0.757) ng/mL | Cmax, geometric mean (GCV%) [1]: 1.99 (37.6) ng/mL | t1/2, arithmetic mean (SD) [1]: 2.48 (0.820) h | t1/2, geometric mean (GCV%) [1]: 2.37 (30.2) h | tmax, median (range) [1]: 0.50 (0.25‐1.02) h | AUC0-t ratio (90%CI), geometric least-squares means (CYP3A4): 106 (99.1‐113) % | AUC ratio (90%CI), geometric least-squares means (CYP3A4): 105 (98.7‐111) % | Cmax ratio (90%CI), geometric least-squares means (CYP3A4): 105 (90.5‐122) %
